Values after ≈ are worked out from the molar mass of the structure shown.
Tests used:
NCI-H226 = assay: Growth inhibition of human NCI-H226 cells; type: functional
HCT-15 = assay: Growth inhibition of human HCT15 cells; type: functional
HOP-92 = assay: Growth inhibition of human HOP92 cells; type: functional
[1] = Growth inhibition of human DMS144 cells; type: functional
M19-MEL = assay: Growth inhibition of human M19-MEL cells; type: functional
[2] = Growth inhibition of human […] cells; type: functional
KM12 = assay: Growth inhibition of human KM12 cells; type: functional
M14 = assay: Growth inhibition of human M14 cells; type: functional
UACC-62 = assay: Growth inhibition of human UACC62 cells; type: functional
Outline: (§1)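 Tested at the NCI in its human disease-oriented in vitro screen of 60 tumour cell lines, following the Monks et al. methods. Activity is expressed as GI50, given as log molar values.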

NCI-H322M = assay: Growth inhibition of human NCI-H322M cells; type: functional
[3] = Growth inhibition of human OVACR5 cells; type: functional
SW-620 = assay: Growth inhibition of human SW620 cells; type: functional; outline: as §1
SK-MEL-5 = assay: Growth inhibition of human SK-MEL-5 cells; type: functional; conditions: for EC50: read-out: ED50 (the source's name); outline: as §1
SNB-19 = assay: Growth inhibition of human SNB19 cells; type: functional; outline: as §1
HT-29 = assay: Growth inhibition of human HT29 cells; type: functional
HCT-116 = assay: Growth inhibition of human HCT116 cells; type: functional
HCC 2998 = assay: Growth inhibition of human HCC2998 cells; type: functional
IGROV-1 = assay: Growth inhibition of human IGROV1 cells; type: functional
ACHN = assay: Growth inhibition of human ACHN cells; type: functional
LOX IMVI = assay: Growth inhibition of human LOX IMVI cells; type: functional
MOLT-4 = assay: Growth inhibition of human MOLT4 cells; type: functional
KM-20L2 = assay: Growth inhibition of human KM20L2 cells; type: functional
A549 = assay: Growth inhibition of human A549 cells; type: functional
HOP-62 = assay: Growth inhibition of human HOP62 cells; type: functional
[4] = Growth inhibition of human OVACR8 cells; type: functional
SF-268 = assay: Growth inhibition of human SF268 cells; type: functional; outline: as §1
NCI-H460 = assay: Growth inhibition of human NCI-H460 cells; type: functional
DMS-273 = assay: Growth inhibition of human DMS273 cells; type: functional
K562 = assay: Growth inhibition of human K562 cells; type: functional
[5] = Growth inhibition of human RPMI8266 cells; type: functional
SN12C = assay: Growth inhibition of human SN12C cells; type: functional; outline: as §1
U-251 = assay: Growth inhibition of human U251 cells; type: functional; outline: as §1
SNB-75 = assay: Growth inhibition of human SNB75 cells; type: functional; outline: as §1
NCI-H522 = assay: Growth inhibition of human NCI-H522 cells; type: functional
CCRF-CEM = assay: Growth inhibition of human CCRF-CEM cells; type: functional
COLO 205 = assay: Growth inhibition of human COLO205 cells; type: functional; conditions: for EC50: read-out: ED50 (the source's name)
SR = assay: Growth inhibition of human SR cells; type: functional; outline: as §1
[6] = Growth inhibition of human LXFL529 cells; type: functional; conditions: LXFL 529
786-0 = assay: Growth inhibition of human 786-0 cells; type: functional
DLD-1 = assay: Growth inhibition of human DLD1 cells; type: functional
SF-539 = assay: Growth inhibition of human SF539 cells; type: functional; outline: as §1
SK-MEL-2 = assay: Growth inhibition of human SK-MEL-2 cells; type: functional; outline: as §1
UO-31 = assay: Growth inhibition of human UO31 cells; type: functional; outline: as §1
TK-10 = assay: Growth inhibition of human TK10 cells; type: functional; outline: as §1
SK-OV-3 = assay: Growth inhibition of human SK-OV-3 cells; type: functional; outline: as §1
Malme-3M = assay: Growth inhibition of human MALME-3M cells; type: functional
[7] = Growth inhibition of human HL60(TB) cells; type: functional, HL-60(TB); conditions: HL-60
SK-MEL-28 = assay: Growth inhibition of human SK-MEL-28 cells; type: functional; outline: as §1
KB = assay: Growth inhibition of human KB cells; type: functional; conditions: read-out: ED50 (the source's name)
Outline: (§2)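 In-house cytotoxicity assay following an NCI protocol, run on a panel of human tumour lines: KB nasopharyngeal epidermoid carcinoma and HCT-8 ileocecal adenocarcinoma. Potency is reported as ED50 in µg/mL.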

HCT-8 = assay: Growth inhibition of human HCT8 cells; type: functional; conditions: read-out: ED50 (the source's name); outline: as §2
XF498 = assay: Growth inhibition of human XF498 cells; type: functional; outline: as §1

Structure (SMILES): COc1cc(CO)cc2c1[nH]c1ccccc12 [KOENOLINE]
- GI50 (NCI-H226): 1.74 µM
- TGI (NCI-H226; read-out: pTGI): 5.25 µM

Structure (SMILES): COc1cc(Cn2c3ccccc3c3cc(C)cc(OC)c32)cc2c1[nH]c1ccccc12
- GI50 (HCT-15): 17 µM
- GI50 (HOP-92): 5.37 µM
- GI50 [1]: 20 µM
- GI50 (M19-MEL): 25.1 µM
- GI50 [2]: 10.2 µM
- GI50 (KM12): 10.2 µM
- GI50 (M14): 6.31 µM
- GI50 (UACC-62): 15.1 µM
- GI50 (NCI-H322M): 25.1 µM
- GI50 [3]: 25.1 µM
- GI50 (SW-620): 13.5 µM
- GI50 (SK-MEL-5): 25.1 µM
- GI50 (SNB-19): 25.1 µM
- GI50 (HT-29): 17 µM
- GI50 (HCT-116): 25.1 µM
- GI50 (HCC 2998): 25.1 µM
- GI50 (IGROV-1): 25.1 µM
- GI50 (ACHN): 12.3 µM
- GI50 (LOX IMVI): 8.13 µM
- GI50 (MOLT-4): 8.51 µM
- GI50 (KM-20L2): 15.5 µM
- GI50 (A549): 23.4 µM
- GI50 (HOP-62): 6.61 µM
- GI50 [4]: 10.5 µM
- GI50 (SF-268): 17.4 µM
- GI50 (NCI-H460): 10.7 µM
- GI50 (DMS-273): 15.1 µM
- GI50 (K562): 9.77 µM
- GI50 [5]: 25.1 µM
- GI50 (SN12C): 25.1 µM
- GI50 (NCI-H226): 17 µM
- GI50 (U-251): 25.1 µM
- GI50 (SNB-75): 22.9 µM
- GI50 (NCI-H522): 5.37 µM
- GI50 (CCRF-CEM): 12 µM
- GI50 (COLO 205): 25.1 µM
- GI50 (SR): 16.6 µM
- GI50 [6]: 17 µM
- GI50 (786-0): 25.1 µM
- GI50 (DLD-1): 25.1 µM
- GI50 (SF-539): 9.77 µM
- GI50 (SK-MEL-2): 25.1 µM
- GI50 (UO-31): 25.1 µM
- GI50 (TK-10): 25.1 µM
- GI50 (SK-OV-3): 25.1 µM
- GI50 (Malme-3M): 25.1 µM
- GI50 [7]: 12.3 µM
- GI50 (SK-MEL-28): 25.1 µM

Structure (SMILES): CC1=CC(=O)c2c([nH]c3ccc(F)cc23)C1=O
- EC50 (SK-MEL-5): 5.5 mg/L (≈ 24 µM)
- EC50 (KB): 2.03 mg/L (≈ 8.86 µM)
- EC50 (HCT-8): 4.76 mg/L (≈ 20.8 µM)
- EC50 (COLO 205): 4.5 mg/L (≈ 19.6 µM)

Structure (SMILES): COc1cc(Cc2c(C)cc(OC)c3[nH]c4ccccc4c23)cc2c1[nH]c1ccccc12
- GI50 (HCT-15): 6.92 µM
- GI50 (HOP-92): 7.59 µM
- GI50 [1]: 10.5 µM
- GI50 (M19-MEL): 9.77 µM
- GI50 [2]: 5.37 µM
- GI50 (KM12): 5.37 µM
- GI50 (M14): 5.13 µM
- GI50 (UACC-62): 5.62 µM
- GI50 (NCI-H322M): 7.24 µM
- GI50 [3]: 5.01 µM
- GI50 (SW-620): 8.13 µM
- GI50 (SK-MEL-5): 3.98 µM
- GI50 (SNB-19): 5.89 µM
- GI50 (HT-29): 7.76 µM
- GI50 (HCT-116): 9.12 µM
- GI50 (HCC 2998): 5.37 µM
- GI50 (IGROV-1): 9.12 µM
- GI50 (ACHN): 4.68 µM
- GI50 (LOX IMVI): 3.89 µM
- GI50 (MOLT-4): 5.75 µM
- GI50 (KM-20L2): 5.25 µM
- GI50 (A549): 5.75 µM
- GI50 (HOP-62): 5.5 µM
- GI50 [4]: 4.57 µM
- GI50 (SF-268): 6.92 µM
- GI50 (NCI-H460): 5.13 µM
- GI50 (DMS-273): 7.59 µM
- GI50 (XF498): 6.03 µM
- GI50 (K562): 7.24 µM
- GI50 [5]: 10 µM
- GI50 (SN12C): 6.46 µM
- GI50 (NCI-H226): 4.68 µM
- GI50 (U-251): 5.01 µM
- GI50 (SNB-75): 5.75 µM
- GI50 (NCI-H522): 5.01 µM
- GI50 (CCRF-CEM): 8.51 µM
- GI50 (COLO 205): 12 µM
- GI50 (SR): 7.76 µM
- GI50 [6]: 4.17 µM
- GI50 (786-0): 5.37 µM
- GI50 (DLD-1): 8.91 µM
- GI50 (SF-539): 4.57 µM
- GI50 (SK-MEL-2): 3.98 µM
- GI50 (UO-31): 6.03 µM
- GI50 (TK-10): 12 µM
- GI50 (SK-OV-3): 8.71 µM
- GI50 (Malme-3M): 4.47 µM
- GI50 [7]: 7.94 µM
- GI50 (SK-MEL-28): 8.71 µM

Structure (SMILES): COc1ccc2[nH]c3c(c2c1)C(=O)C=C(C)C3=O
- EC50 (SK-MEL-5): 6.22 mg/L (≈ 25.8 µM)
- EC50 (KB): 5.08 mg/L (≈ 21.1 µM)
- EC50 (HCT-8): 6.03 mg/L (≈ 25 µM)
- EC50 (COLO 205): > 20 mg/L
